In one data set the test system is firefly luciferase. Nature of the data set: firefly luciferase counter-assay. It counts as biochemical.
In a further data set the target is PKM2 (Homo sapiens, UniProt P14618). In words: steady-state kinetics of PEP and ADP in the PK-LDH coupled assay. It counts as biochemical. The following applies: in the presence of activator (10 μM); PEP varied.
Data set [1] can be described thus: kinetic solubility analysis. It counts as physicochemical. Conditions: aqueous medium (not further specified). An outline of the steps: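 Solubility determined by quantitative nitrogen detection. Three separate experiments; average intra-assay %CV 4.5%.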
The target of data set [2] is hPK, M2 (pyruvate kinase, human M2 isoform, PKM2) (Homo sapiens, UniProt P14618). Nature of the data set: luminescent pyruvate kinase-luciferase coupled assay. It counts as biochemical. Conditions: read-out: hPK, M2 AC50, three separate experiments.
hPK, M2 (pyruvate kinase, human M2 isoform, PKM2), sequence (P14618 whole entry, canonical isoform): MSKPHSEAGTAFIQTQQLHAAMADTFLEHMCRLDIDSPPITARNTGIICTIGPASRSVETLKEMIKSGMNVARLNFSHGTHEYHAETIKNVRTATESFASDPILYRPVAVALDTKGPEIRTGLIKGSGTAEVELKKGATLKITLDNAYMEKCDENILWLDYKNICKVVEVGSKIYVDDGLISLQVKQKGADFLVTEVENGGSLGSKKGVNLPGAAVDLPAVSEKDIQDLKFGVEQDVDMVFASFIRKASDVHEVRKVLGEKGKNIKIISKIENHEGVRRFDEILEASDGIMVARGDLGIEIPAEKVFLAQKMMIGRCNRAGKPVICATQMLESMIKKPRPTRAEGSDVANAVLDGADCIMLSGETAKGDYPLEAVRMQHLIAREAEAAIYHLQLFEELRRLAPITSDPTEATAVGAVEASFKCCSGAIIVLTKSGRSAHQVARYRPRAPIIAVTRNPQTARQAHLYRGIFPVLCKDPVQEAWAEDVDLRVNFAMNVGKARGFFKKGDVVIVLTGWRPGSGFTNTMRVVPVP

The structures appear in SMILES notation. ≈ marks a conversion by molar mass, not a printed value.

PKM2, sequence (P14618 whole entry): as the sequence (P14618 whole entry, canonical isoform) above

`COc1ccc(S(=O)(=O)N2CCN(S(=O)(=O)c3ccc4c(c3)OCCO4)CC2)cc1` [compound 2]: the “activation of firefly luciferase” value in the data set on firefly luciferase is “did not activate”. On PKM2, the Vmax is listed as 265 pmols/min.
`O=S(=O)(c1ccc2c(c1)OCCO2)N1CCN(S(=O)(=O)c2c(F)cccc2F)CC1` [compound 10] yielded a solubility in data set [1] of under 0.5 µg/mL.
Still for that read-out and setting: the figure for `O=S(=O)(c1ccc2c(c1)OCCO2)N1CCCN(S(=O)(=O)c2c(F)cccc2F)CC1` [compound 34] is 2.7 µg/mL (≈ 5.69 µM).
In the case of `O=S(=O)(N[C@H]1CC[C@H](NS(=O)(=O)c2c(F)cccc2F)CC1)c1ccc2c(c1)OCCO2` [compound 40], the AC50 in data set [2] was found to be 2110 nM.
`Nc1cccc(S(=O)(=O)N2CCN(S(=O)(=O)c3c(F)cccc3F)CC2)c1` [compound 56] gave a solubility in data set [1] of 3 µg/mL (≈ 7.19 µM).
In turn, `COc1cc(F)c(S(=O)(=O)N2CCCN(S(=O)(=O)c3cccc(N)c3)CC2)c(F)c1` [compound 57] yielded a solubility in data set [1] of 15.1 µg/mL (≈ 32.7 µM).

Source of the values: article PMC2818804 (Journal of medicinal chemistry, 2010).
